# Assay results: ChEMBL document CHEMBL1125276 (J Med Chem, 1991)
# Assays:
# L1210 = assay: Tested for the inhibition of L1210 cell proliferation.; type: functional, cell-based; settings: Mus musculus
# Summary of the method: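 L1210 cells were grown in RPMI 1640 with 10% FCS, 2 mM L-glutamine and 10 mM HEPES (pH 7.4). Exponential-phase cells (10^5 cells/mL) were exposed for 24 h to 5 drug concentrations in triplicate, then pulsed 3 h with 0.5 µCi/mL [3H]thymidine. Cells were harvested onto filters and counted. IC50 is 50% inhibition of incorporation versus untreated cells, given as the mean of 2–5 independent experiments.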
# P388 [1] = assay: Compound was tested for T/C range at optimal dose of 1.00 mg/kg for antitumor activity against P388 leukemia cells in mice.; type: functional, Mus musculus
# Tubulin = assay: The compound tested for the inhibition of tubulin polymerization.; type: functional
# Summary of the method: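 Tubulin was partially purified from dog brain by polymerization/depolymerization cycles and used at 0.5 mg/mL. Compounds were added in DMSO (10 µL per 500 µL reaction) at 10^-6 to 10^-9 M, with DMSO-only controls. Polymerization was followed by turbidity at 350 nm. Rates from two separate experiments were plotted against concentration, and IC50 was read graphically.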
# P388 [2] = assay: Long-term survivors (LTS) for 60 days at optimal dose of 1.00 mg/kg for antitumor activity against P388 leukemia cells in 6 mice.; type: functional, Mus musculus
# P388 [3] = assay: Long-term survivors (LTS) for 60 days at optimal dose of 0.5 mg/kg for antitumor activity against P388 leukemia cells in 96 mice.; type: functional, Mus musculus
# P388 [4] = assay: Compound was tested for T/C range at optimal dose of 0.5 mg/kg for antitumor activity against P388 leukemia cells in mice; value ranges from 151-480; type: functional, Mus musculus
# P388 [5] = assay: Long-term survivors (LTS) for 60 days at optimal dose of 40.0 mg/kg for antitumor activity against P388 leukemia cells in 6 mice.; type: functional, Mus musculus
# P388 [6] = assay: Compound was tested for T/C range at optimal dose of 40.0 mg/kg for antitumor activity against P388 leukemia cells in mice.; type: functional, Mus musculus
# P388 [7] = assay: Long-term survivors (LTS) for 60 days at optimal dose of 3.0 mg/kg for antitumor activity against P388 leukemia cells in 6 mice.; type: functional, Mus musculus
# P388 [8] = assay: Compound was tested for T/C range at optimal dose of 3.0 mg/kg for antitumor activity against P388 leukemia cells in mice.; type: functional, Mus musculus
# P388 [9] = assay: Compound was tested for T/C range at optimal dose of 0.5 mg/kg for antitumor activity against P388 leukemia cells in mice; value ranges from 160-447; type: functional, Mus musculus
# P388 [10] = assay: Long-term survivors (LTS) for 60 days at optimal dose of 0.5 mg/kg for antitumor activity against P388 leukemia cells in 54 mice.; type: functional, Mus musculus
# P388 [11] = assay: Compound was tested for T/C range at optimal dose of 0.15 mg/kg for antitumor activity against P388 leukemia cells in mice; value ranges from 168-600; type: functional, Mus musculus
# P388 [12] = assay: Long-term survivors (LTS) for 60 days at optimal dose of 0.15 mg/kg for antitumor activity against P388 leukemia cells in 25 mice.; type: functional, Mus musculus
# P388 [13] = assay: Compound was tested for T/C range at optimal dose of 1.00 mg/kg for antitumor activity against P388 leukemia cells in mice; value ranges from 234-302; type: functional, Mus musculus
# P388 [14] = assay: Long-term survivors (LTS) for 60 days at optimal dose of 1.00 mg/kg for antitumor activity against P388 leukemia cells in 12 mice.; type: functional, Mus musculus
# P388 [15] = assay: Long-term survivors (LTS) for 60 days at optimal dose of 5.00 mg/kg for antitumor activity against P388 leukemia cells in 12 mice.; type: functional, Mus musculus
# P388 [16] = assay: Compound was tested for T/C range at optimal dose of 5.00 mg/kg for antitumor activity against P388 leukemia cells in mice; value ranges from 149-224; type: functional, Mus musculus
Structure (SMILES),IC50 (L1210),IC50 (Tubulin),other results
CCOP(=O)(OCC)[C@@H](C)NC(=O)[C@@]1(O)[C@H](O)[C@]2(CC)C=CCN3CC[C@@]4(c5cc([C@@]6(C(=O)OC)C[C@@H]7CN(CCc8c6[nH]c6ccccc86)C[C@](O)(CC)C7)c(OC)cc5N(C)[C@@H]14)[C@@H]32,37 nM,80 nM,T/C (P388 [1]): 145%; LTS (P388 [2]): 0
CCOP(=O)(OCC)C(C)NC(=O)[C@@]1(O)[C@H](O)[C@]2(CC)C=CCN3CC[C@@]4(c5cc([C@@]6(C(=O)OC)C[C@@H]7CN(CCc8c6[nH]c6ccccc86)C[C@](O)(CC)C7)c(OC)cc5N(C)[C@@H]14)[C@@H]32 (mixture of isomers),2.5 nM,100 nM,LTS (P388 [3]): 7; T/C (P388 [4]): 151%
CCOP(=O)(OCC)[C@@H](Cc1c[nH]c2ccccc12)NC(=O)[C@@]1(O)[C@H](O)[C@]2(CC)C=CCN3CC[C@@]4(c5cc([C@@]6(C(=O)OC)C[C@@H]7CN(CCc8c6[nH]c6ccccc86)C[C@](O)(CC)C7)c(OC)cc5N(C)[C@@H]14)[C@@H]32,36.7 nM,100 nM,LTS (P388 [5]): 0; T/C (P388 [6]): 197%
CCOC(=O)CC(NC(=O)[C@@]1(O)[C@H](O)[C@]2(CC)C=CCN3CC[C@@]4(c5cc([C@@]6(C(=O)OC)C[C@@H]7CN(CCc8c6[nH]c6ccccc86)C[C@](O)(CC)C7)c(OC)cc5N(C)[C@@H]14)[C@@H]32)P(=O)(OCC)OCC (mixture of isomers),2.77 nM,300 nM,LTS (P388 [7]): 0; T/C (P388 [8]): 122%
CCOP(=O)(OCC)[C@H](Cc1c[nH]c2ccccc12)NC(=O)[C@@]1(O)[C@H](O)[C@]2(CC)C=CCN3CC[C@@]4(c5cc([C@@]6(C(=O)OC)C[C@@H]7CN(CCc8c6[nH]c6ccccc86)C[C@](O)(CC)C7)c(OC)cc5N(C)[C@@H]14)[C@@H]32,64.7 nM,100 nM,LTS (P388 [5]): 0; T/C (P388 [6]): 188%
CCOP(=O)(OCC)C(NC(=O)[C@@]1(O)[C@H](O)[C@]2(CC)C=CCN3CC[C@@]4(c5cc([C@@]6(C(=O)OC)C[C@@H]7CN(CCc8c6[nH]c6ccccc86)C[C@](O)(CC)C7)c(OC)cc5N(C)[C@@H]14)[C@@H]32)C(C)C (mixture of isomers),0.64 nM,300 nM,T/C (P388 [9]): 160%; LTS (P388 [10]): 11
CCOP(=O)(OCC)[C@@H](NC(=O)[C@@]1(O)[C@H](O)[C@]2(CC)C=CCN3CC[C@@]4(c5cc([C@@]6(C(=O)OC)C[C@@H]7CN(CCc8c6[nH]c6ccccc86)C[C@](O)(CC)C7)c(OC)cc5N(C)[C@@H]14)[C@@H]32)C(C)C,0.43 nM,400 nM,T/C (P388 [11]): 168%; LTS (P388 [12]): 8
C=CCC(NC(=O)[C@@]1(O)[C@H](O)[C@]2(CC)C=CCN3CC[C@@]4(c5cc([C@@]6(C(=O)OC)C[C@@H]7CN(CCc8c6[nH]c6ccccc86)C[C@](O)(CC)C7)c(OC)cc5N(C)[C@@H]14)[C@@H]32)P(=O)(OCC)OCC (stereo partly specified),3.7 nM,300 nM,T/C (P388 [13]): 234%; LTS (P388 [14]): 2
CCOP(=O)(OCC)C(Cc1ccccc1)NC(=O)[C@@]1(O)[C@H](O)[C@]2(CC)C=CCN3CC[C@@]4(c5cc([C@@]6(C(=O)OC)C[C@@H]7CN(CCc8c6[nH]c6ccccc86)C[C@](O)(CC)C7)c(OC)cc5N(C)[C@@H]14)[C@@H]32 (mixture of isomers),46 nM,70 nM,LTS (P388 [15]): 0; T/C (P388 [16]): 149%
